In the library only some 2.3% were active in any assay of this set; here they are far more common.
TRPC4 inh: blocks the mouse TRPC4 cation channel; 300,000 tested, 0.39% active; HEK293 TRPC4beta/mu-opioid, DAMGO-evoked Fluo4 calcium flux; hits give low values; Q9QUQ5; B-score at 10 µM;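 active means B-score over 3 SD under the library average, no early fluorescence shift, positive overall ratio signal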
Target sequence (Q9QUQ5 whole entry, looked up): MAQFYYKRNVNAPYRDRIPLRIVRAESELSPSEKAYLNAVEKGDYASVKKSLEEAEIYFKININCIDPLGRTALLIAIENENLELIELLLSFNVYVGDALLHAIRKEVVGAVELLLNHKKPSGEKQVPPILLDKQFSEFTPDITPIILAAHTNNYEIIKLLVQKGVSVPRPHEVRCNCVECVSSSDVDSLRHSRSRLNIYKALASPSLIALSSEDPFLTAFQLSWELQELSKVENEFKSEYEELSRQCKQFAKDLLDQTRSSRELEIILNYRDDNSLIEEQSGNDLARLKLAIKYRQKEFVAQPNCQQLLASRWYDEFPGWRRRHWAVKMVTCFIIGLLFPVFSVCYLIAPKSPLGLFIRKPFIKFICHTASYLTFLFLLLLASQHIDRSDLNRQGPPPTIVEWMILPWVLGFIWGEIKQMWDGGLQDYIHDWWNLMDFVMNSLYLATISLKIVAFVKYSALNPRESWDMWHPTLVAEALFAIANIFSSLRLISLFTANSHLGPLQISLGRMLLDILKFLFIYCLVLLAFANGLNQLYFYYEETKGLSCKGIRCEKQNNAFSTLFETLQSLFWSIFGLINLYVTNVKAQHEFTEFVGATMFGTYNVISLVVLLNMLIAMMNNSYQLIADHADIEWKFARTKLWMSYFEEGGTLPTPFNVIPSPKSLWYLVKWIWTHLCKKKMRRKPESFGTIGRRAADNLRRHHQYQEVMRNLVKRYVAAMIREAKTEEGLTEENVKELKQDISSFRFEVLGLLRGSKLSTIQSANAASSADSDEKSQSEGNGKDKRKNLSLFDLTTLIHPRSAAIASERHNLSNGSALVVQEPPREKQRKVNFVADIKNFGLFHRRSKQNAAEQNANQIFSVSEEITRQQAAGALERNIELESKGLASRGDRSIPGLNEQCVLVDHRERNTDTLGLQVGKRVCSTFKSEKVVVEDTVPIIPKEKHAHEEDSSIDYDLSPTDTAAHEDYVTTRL
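Material: HEK293 cells with stable TRPC4beta plus mu-opioid receptor expression / Probe or stimulus: DAMGO in two steps, submaximal then maximal / Compound: single concentration per test compound / Technique: kinetic Fluo4 fluorescence imaging of calcium influx / Read-out: per-well B score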
TRPC4 act: TRPC4 (mouse) channel activation. Q9QUQ5. HEK293 TRPC4beta/mu-opioid, Fluo4 calcium fluorescence; hits give high values. B-score at 10 µM. 310,000 tested, 0.49% active;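 active means B-score above 5 SD of library B-scores, and initial fluorescence ratio not above library mean plus 5 SD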;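 further: positive B-score marks a calcium rise read as TRPC4 activation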
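Assay system: HEK293 stable line with TRPC4beta plus mu-opioid receptor; schedule: 45 min room-temperature Fluo4 loading, 110 s read; technique: kinetic Fluo4 calcium fluorescence; evaluation: integrated baseline-normalised fluorescence ratio, converted to per-well B score; controls: buffer (low) and maximal DAMGO (high)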
TRPC4 PAM: allosteric potentiators of mouse TRPC4 channel; HEK293 TRPC4beta/mu-opioid, DAMGO EC20, Fluo-4 Ca2+ flux; hits give high values; B-score at 10 µM; 310,000 tested, 0.42% active;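 active means B-score of calcium response area above 5 SD of library B-scores, with initial fluorescence ratio within 5 SD of library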
TRPC6 activator: mouse TRPC6 channel activation; Q61143; HEK293-TRPC6 membrane potential dye fluorescence; hits give high values; B-score at 10 µM; 310,000 tested, 0.13% active; AID 2550;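 active means B-score of the integrated fluorescence ratio above library mean plus 3 SD, and starting fluorescence ratio within library mean plus 5 SD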;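 further: higher score means more depolarization so channel activation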
TRPC6 inhibitor: mouse TRPC6 channel inhibition | Q61143 | HEK293-TRPC6, membrane potential dye, ACh-evoked depolarization; hits give low values | B-score at 10 µM | 310,000 tested, 1.1% active;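 active means B-score under library mean minus 3 SD, initial fluorescence not abnormally high, positive integrated signal ratio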;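 further: B-score derived from integrated fluorescence ratio over the kinetic read; more negative B-score means stronger inhibition of depolarization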
Of the large screens only hits and unclear results are named; the others gave an inactive call.

CCc1cc(C(=O)O)c(NC(=O)c2cc(OC)c(OC)c(OC)c2)s1	none
O=C(Nc1ccccc1Oc1cccnc1)C1CCCN(Cc2cccc(Cl)c2)C1 (stereo not drawn)	TRPC4 inh -6
CC(=O)OC(c1nc2ccccc2c(=O)n1C1CC2(OC1=O)c1ccccc1N1C(=O)C(C)(C)N(O)C12)C(C)C (stereo not drawn)	TRPC4 act 83
COc1ccc(C(CNC(=O)CSc2ccccc2C)N(C)C)cc1 (stereo not drawn)	TRPC4 act 116
CC1(C)COCN1C(=O)c1ccc(Cl)c(Cl)c1	none
CC(=O)Nc1ccc2c(COC(=O)[C@H](C)N3C(=O)C4CCCCC4C3=O)cc(=O)oc2c1 (stereo partly drawn)	none
CCCOc1ccc(C(O)(CCC)CCN2CCCCC2)cc1 (stereo not drawn)	none
COc1ccc(/C=N/NC(=O)C2COc3ccccc3O2)cc1OC (stereo not drawn)	TRPC4 act 150
CCCn1c(=N)c(C#N)cc2c(=O)n3cccc(C)c3nc21	none
COc1ccc(C(=O)NC2CCN(CC(=O)NC3CCCCC3)CC2)cc1	TRPC4 inh -6
CCN(CC)C(=O)CSc1nc2c(sc(=S)n2Cc2ccco2)c(=O)n1-c1ccccc1	none
COc1ccc(CCNC2CCC(c3ccccc3)CC2)cc1 (stereo not drawn)	TRPC4 act 104
CCOc1ccccc1OCC(=O)Nc1cc(S(=O)(=O)N2CCCCC2)ccc1N1CCN(CC)CC1	TRPC4 act 89
COCCNC(=S)N(CCc1c(C)[nH]c2ccc(F)cc12)Cc1cccnc1	none
OC(CNCc1ccccc1C(F)(F)F)C(F)(F)F (stereo not drawn)	none
COc1cccc(CN2CCNC(=O)C2CC(=O)N(C)C2CCCCC2)c1OC (stereo not drawn)	none
COc1cccc(CC(=O)Nc2nc3c(s2)C(=O)CC(C)(C)C3)c1	none
COC(=O)C1=C(COc2ccccc2)NC(=O)NC1c1ccc2ccccc2c1 (stereo not drawn)	TRPC4 act 45
Cc1ccc(C(=O)NNC(=S)NC(=O)COc2ccccc2)cc1	TRPC4 act 119
COc1ccc(-c2cnc(N)n2CC2CCCO2)cc1 (stereo not drawn)	none
COc1cc(C2c3c(-c4ccccc4)n[nH]c3C(=O)N2c2ccccc2)ccc1O (stereo not drawn)	TRPC4 PAM 14
CCC1CN(C(=O)NCc2ccc(F)cc2)c2cc(C)ccc2O1 (stereo not drawn)	none
COCCn1c(SCc2ccccc2F)nc2ccccc2c1=O	TRPC4 inh -6
CCOC(=O)C1(CCOc2ccccc2)CCN(Cc2cccc3c2OCO3)CC1	TRPC4 inh -7
CC(=O)Nc1ccc(/C=N/N2C(=O)NC(C)(c3ccc(OC(F)F)cc3)C2=O)cc1 (stereo not drawn)	TRPC4 act 95
NCCNc1ccc([N+](=O)[O-])c(NC2CC2)c1	TRPC4 PAM 16
CC(=O)Nc1ccccc1OCC(=O)c1cc(C)n(Cc2cccs2)c1C	TRPC4 act 72
Cc1cc(OCc2cc(C(=O)NCc3csc(C(C)C)n3)no2)cc(C)c1Cl	none
CCCn1c(SCC(=O)N2c3ccccc3Sc3ccccc32)nc2c1c(=O)n(C)c(=O)n2C	TRPC4 PAM 77
COc1ccc(OCC(=O)OC2CCN(C)CC2)cc1	none
CN(C(=O)CSc1nnc(C(F)(F)F)n1N)C1CCS(=O)(=O)C1 (stereo not drawn)	none
CCCC(=O)c1ccc(N2CCN(C(=O)c3ccccc3)CC2)c(F)c1	none
N#CCOC(=O)C1c2ccccc2Oc2ccccc21	none
CCN(CC)C(=N)/C(C#N)=N/Nc1ccccc1	none
CCOC(=O)Cc1cc(=O)n2[nH]c(C(C)(C)C)cc2n1	none
N=C1C(c2nc3ccccc3s2)=C(O)CN1Cc1ccccc1	none
C=CCn1cnc2c(nnn2-c2ccc(C)c(Cl)c2)c1=O	none
COc1ccc(CC(NC(=O)c2ccccc2)C(=O)NCC(=O)O)cc1 (stereo not drawn)	none
Cc1cccc2cc(C(c3nnnn3Cc3ccccc3)N3CCN(C)CC3)c(=O)[nH]c12 (stereo not drawn)	TRPC4 act 47
CSCC[C@H](NC(=O)N1CCn2c1nc1ccccc12)C(=O)NCc1ccc(F)cc1	TRPC4 PAM 20
CN(CCc1ccccn1)C1CC(=O)N(c2ccc(Cl)cc2)C1=O (stereo not drawn)	TRPC4 act 148
CCCC(=O)c1ccc(N2CCN(C(=O)c3ccccc3Br)CC2)c(F)c1	TRPC4 PAM 11
O=C(CSc1nnc(-c2cccs2)n1CC1CCCO1)N1CCCC1 (stereo not drawn)	none
Cc1ccc(-n2c(SCC(=O)Nc3cccc(S(=O)(=O)NC4=NCCCCC4)c3)nc3ccccc3c2=O)cc1	TRPC4 act 72
N=c1c(C(=O)NCc2ccco2)cc2c(=O)n3ccccc3nc2n1Cc1ccc(Cl)cc1	TRPC4 PAM 13
N#CCSc1nnc2sc3ccccc3n12	none
CC12CCCCN1CCCc1c2[nH]c2ccccc12 (stereo not drawn)	TRPC4 act 91
CC1(C)CC(=O)C=C(C(=O)N2CCCC(C(=O)c3cccc(Cl)c3)C2)O1 (stereo not drawn)	none
COc1ccccc1NC(=O)COC(=O)c1ccccc1C(=O)N1CCN(c2ccccc2)CC1	TRPC4 PAM 11
N#Cc1ccc(COC(=O)c2ccc3c(c2)OCO3)cc1	none
CC(C)C[C@@H](COc1ccccc1)N1CCN(CCc2ccccc2)CCC1=O	none (no result: TRPC4 inh)
CC1CCCCC1NS(=O)(=O)c1ccc(S(=O)(=O)N2CCCC2)cc1 (stereo not drawn)	TRPC4 PAM 49
CCOC(=O)c1ccc(NC(=S)N2CCCC(C(=O)N3CCCC3)C2)cc1 (stereo not drawn)	none
CC1CCC2C(=O)N(c3ccc(NC4CCN(Cc5ccccc5)CC4)c([N+](=O)[O-])c3)C(=O)C2C1 (stereo not drawn)	TRPC4 act 72
CC(C)(C)c1ccc(N2C(=N)SCC2=O)cc1	TRPC4 PAM 33
O=C(NNC(=S)NC(=O)c1ccccc1)c1ccc([N+](=O)[O-])cc1	TRPC4 act 56
N#CC(C#N)=Cc1c(N2CCN(c3ccccc3)CC2)nc2ccccn2c1=O	none
Brc1ccccc1OCCCN1CCCC1	none
COC(=O)c1ccc(C2OCC(C)(C)CO2)cc1	none
COc1cccc(/C=N/NC(=O)Cn2ccnc2C)c1	none
COc1ccc(N(C)S(=O)(=O)c2cccc(C(=O)N3CCN(S(=O)(=O)c4ccc(C)cc4)CC3)c2)cc1	TRPC6 activator 12, TRPC6 inhibitor -8.27
CCS(=O)(=O)c1nc2ccccc2n1Cc1ccccn1	none
O=C(N/N=C/c1cc2c(cc1Br)OCO2)c1cc2ccccc2o1	TRPC4 inh -7
Cc1nc2ccccc2n1CCOc1ccc(F)cc1	TRPC4 inh -6
O=C(COC(=O)c1ccccc1C(=O)c1ccc(Cl)cc1)NCCc1ccccc1	TRPC4 PAM 14
COc1ccc(NC(=O)c2c(NC(=O)CCC(=O)O)sc(-c3ccccc3)c2C)cc1	none
COc1ccc(OC)c(NC(=O)CSc2nnc(C3CCCCC3)n2N)c1	none
CCc1ccc(OCC(=O)N2CC(C(N)=O)Oc3ccccc32)cc1 (stereo not drawn)	none
COc1ccc(S(=O)(=O)N2CCOC2CNC(=O)C(=O)NCC(C)C)cc1 (stereo not drawn)	none
COC(=O)C1=C(C)N(C)C(=O)NC1c1cccc2ccccc12 (stereo not drawn)	none
c1ccc(OCC2CCNCC2)nc1	TRPC4 act 84
CCOC(=O)c1c(C)[nH]c(C)c1C(=O)COC(=O)c1ccc(Cl)c(S(=O)(=O)NCc2ccccc2)c1	none
